A word on the Ki: it is a measure of affinity in units of concentration, obtained from inhibition or displacement. In general, IC50 refers to the point on the concentration scale where inhibition reaches its midpoint.

Experiment [1] can be described thus: Displacement of [3H]-DTG from sigma 2 receptor in guinea pig brain membranes after 120 mins by microbeta scintillation counting method. For orientation: In a radioligand displacement assay an active substance lowers the binding of a labelled ligand.
For experiment [2], the system named is HREC. The experiment is described as follows: Antiangiogenic activity against HREC cells assessed as inhibition of tube formation measured after 24 hrs by matrigel based tube formation assay. Particulars: Homo sapiens. The format is functional, cell-based.
Experiment [3] relates to HREC. As to the kind of experiment: Antimigratory activity against VEGF-A stimulated HREC assessed as inhibition of cell motility at 5 uM in presence of AC927 measured after 48 hrs by wound closure assay. Particulars: Homo sapiens. The experiment is classed as functional. Summed up: (§1)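 Primary HREC grown to confluence were scratched to make a 1 mm wound and washed with PBS. They were then incubated 48 h at 37 °C in complete medium with 80 ng/mL VEGF-A and 5 μM compound, alone or with 2 μM PTZ or 2 μM AC927. Wounds were photographed by phase contrast at 0, 24 and 48 h, and closure taken as the distance both fronts moved into the wound. Mean ± SEM of three independent experiments, three wells each.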

Experiment [4] has as its system HREC. As to the kind of experiment: Antimigratory activity against VEGF-A stimulated HREC assessed as wound closure at 5 uM measured after 48 hrs by wound closure assay. The format is functional, tissue-based. Particulars: Homo sapiens. Summed up:
as §1

Experiment [5] has as its system HREC. As to the kind of experiment: Antimigratory activity against VEGF-A stimulated HREC assessed as wound closure at 5 uM in presence of PTZ measured after 48 hrs by wound closure assay. Particulars: Homo sapiens. The format is functional, tissue-based. Summed up: as §1
A short description of experiment [6]: Antiproliferative activity against VEGF-A stimulated human retinal endothelial cell assessed as reduction in cell viability measured after 24 hrs by MTT assay. The experiment is classed as functional. Particulars: HREC. For orientation: Formazan colour is commonly taken as a measure of viable cells.
The nature of experiment [7]: Antiproliferative activity against VEGF-A stimulated human retinal endothelial cell assessed as reduction in cell viability measured after 48 hrs by MTT assay. The experiment is classed as functional. Particulars: HREC.
The nature of experiment [8]: Antiproliferative activity against VEGF-A stimulated human retinal endothelial cell assessed as reduction in cell viability measured after 72 hrs by MTT assay. The format is functional. Particulars: HREC.
The nature of experiment [9]: Antiangiogenic activity against VEGF-A stimulated human retinal endothelial cell assessed as cell proliferation measured after 48 hrs by crystal violet assay. The experiment is classed as functional. Particulars: HREC. In outline: (§2)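 They were then treated at 5 μM with or without 80 ng/mL VEGF-A, with DMSO as vehicle. Cells were PBS-washed, fixed in 4% paraformaldehyde, stained with 0.5% crystal violet in 20% methanol, extracted with 10% acetic acid and read at 570/590 nm. Proliferation is given as % of vehicle; triplicate.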

Experiment [10] is described as follows: Antiangiogenic activity against VEGF-A stimulated Human endothelial cell assessed as cell proliferation measured after 72 hrs by crystal violet assay. The experiment is classed as functional, tissue-based.
Experiment [11] is described as follows: Antiangiogenic activity against VEGF-A stimulated human retinal endothelial cell assessed as cell proliferation measured after 24 hrs by crystal violet assay. Particulars: HREC. The experiment is classed as functional. In outline:
as §2

Structures are written as SMILES. The source made the active and inactive calls. The rule behind the calls is not given here.

In [1], `O[C@H](CCCN1CCC(O)(c2ccc(Cl)cc2)CC1)c1ccc(F)cc1` came in with a Ki of 0.032 µM.

Take `CCCC(CCC)C(=O)O[C@@H](CCCN1CCC(O)(c2ccc(Cl)cc2)CC1)c1ccc(F)cc1`: the result in [2] and in experiment [4] was Active. In addition, the result in experiment [3] was inactive.

Regarding `CCCC(CCC)C(=O)O[C@H](CCCN1CCC(O)(c2ccc(Cl)cc2)CC1)c1ccc(F)cc1`, the outcome in experiment [2] and in [4] was Active. Moreover, the outcome in experiment [3] and in [5] was inactive.

As for `CCCC(CCC)C(=O)OC(CCCN1CCC(O)(c2ccc(Cl)cc2)CC1)c1ccc(F)cc1` (racemic), the result in [2] and in [4] was Active. The affinity in experiment [1] corresponds to a Ki of 0.124 µM.

As to `OC(CCCN1CCC(O)(c2ccc(Cl)cc2)CC1)c1ccc(F)cc1` (racemic) [HYDROXYHALOPERIDOL], the IC50 in experiment [6] is > 200 µM; in experiment [7], 128 µM; in experiment [8], 69 µM; in experiment [9], 129 µM; in [10], 69.2 µM.

For `CCCC(CCC)C(=O)O` [VALPROIC ACID], the IC50 was 1230 µM in [11], 1450 µM in [9] and 1380 µM in experiment [10].

Values taken from ChEMBL document CHEMBL5030538 (J Med Chem, 2021).
